Data reported in ChEMBL document CHEMBL5247675, “Antimicrobial Peptides Incorporating Halogenated Marine-Derived Amino Acid Substituents” (ACS Med Chem Lett, 2023).
Non-standard residues stand in square brackets, D forms with d. Residues, ends and D or L forms follow the SMILES beside them. *: point of attachment. Bip = N[C@@H](Cc1ccc(-c2ccccc2)cc1)C(=O)O; Lys(Me3) = C[N+](C)(C)CCCC[C@H](N)C(=O)O; NHPhenethyl = c1ccc(CCN*)cc1

Key:
Escherichia coli = experiment: Antimicrobial activity against Escherichia coli ATCC 25922 assessed as reduction in microbial growth incubated for 18 hrs by CLSI protocol based two fold serial dilution method; assay type: functional
Staphylococcus aureus = experiment: Antimicrobial activity against Staphylococcus aureus ATCC 29213 assessed as reduction in microbial growth incubated for 18 hrs by CLSI protocol based two fold serial dilution method; assay type: functional
Candida albicans = experiment: Antimicrobial activity against Candida albicans SC5314 assessed as reduction in microbial growth incubated for 48 hrs by CLSI protocol based broth microdilution method; assay type: functional
Cyberlindnera jadinii = experiment: Antimicrobial activity against clinical isolate Candida utilis SVB-Y1 assessed as reduction in microbial growth incubated for 48 hrs by CLSI protocol based broth microdilution method; assay type: functional; conditions: Williopsis jadinii
Procedure, shortened: (§1)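 Clinical isolates of the fungi were subcultured from Auckland City Hospital. MICs were determined following Clinical and Laboratory Standards Institute recommended protocols.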

Aspergillus fumigatus = experiment: Antimicrobial activity against clinical isolate Aspergillus fumigatus SVB-F136 assessed as reduction in microbial growth incubated for 48 hrs by CLSI protocol based broth microdilution method; assay type: functional; procedure, shortened: as §1
[1] = Hemolytic activity in human RBC assessed as hemolysis rate at 100 uM incubated for 45 mins by spectrophotometric assay relative to control; assay type: toxicity, cell-based, Erythrocyte; conditions: human red blood cells, read-out: Activity
Procedure, shortened: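 Isolated, washed human erythrocytes were exposed to each compound at a single concentration of 100 μM. Percent hemolysis was recorded as a relative measure between compounds.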

[2] = Cytotoxicity against human HeLa cells assessed as reduction in cell viability incubated for 24 hrs by PrestoBlue assay; assay type: toxicity, cell-based
Procedure, shortened: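 HeLa (human epithelial) cells were exposed to serial peptide dilutions from 1.4 to 87.5 μM for 24 h at 37 °C. Viability was read by PrestoBlue, and IC50 was taken from dose–response curves. There were two independent experiments, each in triplicate, reported as mean ± SD.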

[3] = Hemolytic activity in human RBC assessed as hemolysis rate incubated for 45 mins by spectrophotometric assay; assay type: toxicity, cell-based, Erythrocyte; conditions: human red blood cells

| Compound | MIC (Escherichia coli) | MIC (Staphylococcus aureus) | MIC (Candida albicans) | MIC (Cyberlindnera jadinii) | MIC (Aspergillus fumigatus) | hemolysis at 0.75 h, 100 µM [1] | IC50 at 24 h [2] | EC50 at 45 min [3] |
| --- | --- | --- | --- | --- | --- | --- | --- | --- |
| C[N+](C)(C)CCCC[C@H](NC(=O)[C@H](Cc1ccc(-c2ccccc2)cc1)NC(=O)[C@@H](N)CCCC[N+](C)(C)C)C(=O)NCCc1ccccc1 (H-[Lys(Me3)]-[Bip]-[Lys(Me3)]-NHPhenethyl) | > 64 µM | > 64 µM | > 64 µM | 64 µM | > 64 µM | – | – | – |
| C[C@@H]1[C@H](O)[C@@H](C)/C=C/C=C/C=C/C=C/C=C/C=C/C=C/[C@H](O[C@@H]2O[C@H](C)[C@@H](O)[C@H](N)[C@@H]2O)C[C@@H]2O[C@](O)(C[C@@H](O)C[C@@H](O)[C@H](O)CC[C@@H](O)C[C@@H](O)CC(=O)O[C@H]1C)C[C@H](O)[C@H]2C(=O)O [AMPHOTERICIN B] | – | – | 1 µM | 2 µM | 4 µM | – | – | – |
| COc1c(Br)cc(CCNC(=O)[C@H](CCCNC(=N)N)NC(=O)[C@H](Cc2c[nH]c3cc(Br)ccc23)NC(=O)[C@@H](N)CCCNC(=N)N)cc1Br | 16 µM | 8 µM | 2 µM | 2 µM | 16 µM | 1.19% | > 87.5 µM | – |
| COc1c(Br)cc(C[C@H](NC(=O)CCCCC[N+](C)(C)C)C(=O)N[C@@H](CCCNC(=N)N)C(=O)NCCc2ccccc2)cc1Br | > 64 µM | > 64 µM | > 64 µM | > 64 µM | > 64 µM | – | – | – |
| COc1ccc(CCNC(=O)[C@H](CCCNC(=N)N)NC(=O)[C@H](Cc2ccc(-c3ccc(OC)c(Br)c3)cc2)NC(=O)[C@@H](N)CCCNC(=N)N)cc1Br | > 64 µM | > 64 µM | 32 µM | 4 µM | > 64 µM | 0.29% | – | – |
| N=C(N)NCCC[C@H](NC(=O)[C@H](Cc1c[nH]c2cc(Br)ccc12)NC(=O)[C@@H](N)CCCNC(=N)N)C(=O)NCCc1ccccc1 | > 64 µM | > 64 µM | 16 µM | 8 µM | > 64 µM | 0.29% | > 87.5 µM | – |
| C[N+](C)(C)CCCC[C@H](N)C(=O)N[C@@H](Cc1ccc(-c2ccccc2)cc1)C(=O)N[C@@H](CCCNC(=N)N)C(=O)NCCc1ccccc1 (H-[Lys(Me3)]-[Bip]-Arg-NHPhenethyl) | > 64 µM | > 64 µM | > 64 µM | > 64 µM | > 64 µM | – | – | – |
| COc1c(Br)cc(CCNC(=O)[C@H](CCCCN)NC(=O)[C@H](Cc2cc(Br)c(OC)c(Br)c2)NC(=O)[C@@H](N)CCCCN)cc1Br | > 64 µM | 64 µM | > 64 µM | 32 µM | > 64 µM | – | – | – |
| COc1c(Br)cc(CCNC(=O)[C@H](CCCNC(=N)N)NC(=O)[C@H](Cc2ccc(-c3cc(Br)c(OC)c(Br)c3)cc2)NC(=O)[C@@H](N)CCCNC(=N)N)cc1Br | 8 µM | 4 µM | 4 µM | 4 µM | 16 µM | 1.62% | > 87.5 µM | – |
| N=C(N)NCCC[C@H](NC(=O)[C@H](Cc1ccccc1)NC(=O)[C@@H](N)CCCNC(=N)N)C(=O)NCCc1ccccc1 (H-Arg-Phe-Arg-NHPhenethyl) | > 64 µM | > 64 µM | > 64 µM | > 64 µM | > 64 µM | 0.33% | – | – |
| CC1(C)S[C@@H]2[C@H](NC(=O)[C@H](N)c3ccc(O)cc3)C(=O)N2[C@H]1C(=O)O [AMOXICILLIN] | 16 µM | 4 µM | – | – | – | – | – | – |
| COc1c(Br)cc(C[C@H](NC(=O)[C@@H](N)CCCNC(=N)N)C(=O)N[C@@H](CCCNC(=N)N)C(=O)NCCc2ccccc2)cc1Br | > 64 µM | > 64 µM | 16 µM | 8 µM | 64 µM | 0.34% | – | – |
| C[N+](C)(C)CCCCC[C@H](N)C(=O)N[C@@H](Cc1ccc(-c2ccccc2)cc1)C(=O)N[C@@H](CCCNC(=N)N)C(=O)NCCc1ccccc1 | > 64 µM | > 64 µM | > 64 µM | > 64 µM | > 64 µM | – | – | – |
| COc1c(Br)cc(CCNC(=O)[C@H](CCCNC(=N)N)NC(=O)[C@H](Cc2c[nH]c3ccccc23)NC(=O)[C@@H](N)CCCNC(=N)N)cc1Br | > 64 µM | 64 µM | 8 µM | 8 µM | 64 µM | 0.35% | – | – |
| C[N+](C)(C)CCCC[C@H](NC(=O)[C@H](Cc1ccc(-c2ccccc2)cc1)NC(=O)[C@@H](N)CCCNC(=N)N)C(=O)NCCc1ccccc1 (H-Arg-[Bip]-[Lys(Me3)]-NHPhenethyl) | > 64 µM | > 64 µM | > 64 µM | > 64 µM | > 64 µM | – | – | – |
| N=C(N)NCCC[C@H](NC(=O)[C@@H](Cc1c[nH]c2cc(Br)ccc12)NC(=O)[C@@H](N)CCCNC(=N)N)C(=O)NCCc1ccccc1 | > 64 µM | > 64 µM | > 64 µM | 16 µM | > 64 µM | 0.27% | – | – |
| COc1c(Br)cc(C[C@H](NC(=O)[C@@H](N)CCCNC(=N)N)C(=O)N[C@@H](CCCNC(=N)N)C(=O)NCCc2c[nH]c3cc(Br)ccc23)cc1Br | > 64 µM | > 64 µM | > 64 µM | > 64 µM | > 64 µM | – | – | – |
| COc1ccc(-c2ccc(C[C@H](NC(=O)[C@@H](N)CCCNC(=N)N)C(=O)N[C@@H](CCCNC(=N)N)C(=O)NCCc3ccccc3)cc2)cc1 | > 64 µM | 32 µM | 2 µM | 2 µM | > 64 µM | 0.4% | > 87.5 µM | – |
| N=C(N)NCCC[C@H](NC(=O)[C@H](Cc1ccc(-c2cc(Br)c(O)c(Br)c2)cc1)NC(=O)[C@@H](N)CCCNC(=N)N)C(=O)NCCc1cc(Br)c(O)c(Br)c1 | > 64 µM | > 64 µM | > 64 µM | 64 µM | ≥ 64 µM | – | – | – |
| COc1c(Br)cc(-c2ccc(C[C@H](NC(=O)[C@@H](N)CCCNC(=N)N)C(=O)N[C@@H](CCCNC(=N)N)C(=O)NCCc3ccccc3)cc2)cc1Br | 16 µM | 8 µM | 4 µM | 4 µM | 16 µM | 1.38% | > 87.5 µM | – |
| POLYMYXIN B | 0.0625 µM | > 64 µM | – | – | – | – | – | – |
| CC(C)(C)c1cc(C(C)(C)C)c2[nH]c(C(C)(C)C)c(C[C@H](NC(=O)[C@@H](N)CCCNC(=N)N)C(=O)N[C@@H](CCCNC(=N)N)C(=O)NCCc3ccccc3)c2c1 [LTX-109] | 2 µM | 2 µM | 4 µM | 2 µM | 8 µM | 4.23% | 46.6 µM | 222 µM |
